Test results reported in ChEMBL document CHEMBL4229470, “Synthetic molecules for disruption of the MYC protein-protein interface” (Bioorg Med Chem, 2018).
In brackets after ≈: the same amount, converted by molar mass. Activity calls are given as the source filed them. The calls are words filed in the database; no cut-off is given here.

Tests used:
[1] = Solubility in pH 6 MES buffer by dynamic light scattering assay; type: physicochemical
Procedure, shortened: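 Dynamic light scattering in MES, pH 6.0, with <0.1% DMSO.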

[2] = target: Myc proto-oncogene protein (Homo sapiens) (UniProt P01106); assay: Binding affinity to His-tagged Myc (unknown origin) expressed in Escherichia coli BL21 at 10 uM by Bio-FET analysis relative to KJ-Pyr-9
Myc proto-oncogene protein (Homo sapiens), sequence (P01106 whole entry): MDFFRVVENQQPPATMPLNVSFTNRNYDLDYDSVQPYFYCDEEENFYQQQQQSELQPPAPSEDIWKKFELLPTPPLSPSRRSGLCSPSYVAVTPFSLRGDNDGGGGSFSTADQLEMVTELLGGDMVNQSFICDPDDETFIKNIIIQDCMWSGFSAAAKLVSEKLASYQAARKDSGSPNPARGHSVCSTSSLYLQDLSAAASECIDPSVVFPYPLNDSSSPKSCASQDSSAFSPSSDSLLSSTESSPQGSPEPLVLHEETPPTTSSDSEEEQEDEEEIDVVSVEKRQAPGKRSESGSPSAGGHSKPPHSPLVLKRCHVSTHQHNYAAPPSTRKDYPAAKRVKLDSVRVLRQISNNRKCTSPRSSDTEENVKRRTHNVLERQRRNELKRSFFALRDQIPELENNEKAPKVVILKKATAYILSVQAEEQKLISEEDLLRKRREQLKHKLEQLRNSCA
Procedure, shortened: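 His-tagged MYC bHLH construct immobilized on a Bio-FET chip. Compounds at 10 μM in 3% DMSO in MES buffer; chip response at 10 μM normalized to a 10 μM reference ligand (saturating, maximal signal) run on each chip.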

[3] = target: T1, c-Myc/Max (Homo sapiens) (UniProt P01106+P61244); assay: Binding affinity to His-tagged Myc/Max (unknown origin) expressed in Escherichia coli BL21 at 10 uM by Bio-FET analysis
Procedure, shortened: (§1)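 Bio-FET chip screening at 10 μM against monomeric MAX (mMAX), MYC-MAX and MAX-MAX dimers. Heterodimers stabilized by a disulfide through a C-terminal cysteine introduced into the MYC bHLH and MAX constructs.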

[4] = target: Protein max (Homo sapiens) (UniProt P61244); assay: Binding affinity to His-tagged monomeric Max (unknown origin) expressed in Escherichia coli BL21 at 10 uM by Bio-FET analysis; procedure, shortened: as §1
Protein max (Homo sapiens), sequence (P61244 whole entry): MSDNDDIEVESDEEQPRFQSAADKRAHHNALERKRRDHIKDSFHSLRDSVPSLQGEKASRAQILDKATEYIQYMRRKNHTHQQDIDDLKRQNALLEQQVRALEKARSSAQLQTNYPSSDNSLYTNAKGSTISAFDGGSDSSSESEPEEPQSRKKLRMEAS

[5] = target: Protein max (Homo sapiens) (UniProt P61244); assay: Binding affinity to His-tagged dimeric Max (unknown origin) expressed in Escherichia coli BL21 at 10 uM by Bio-FET analysis; procedure, shortened: as §1
[6] = target: T1, c-Myc/Max (Homo sapiens); assay: Inhibition of biotin-labeled EBOX dsDNA binding to Myc-Max (unknown origin) at 10 uM preincubated for 15 mins followed by test compound-protein mixture addition to biotin-labeled EBOX dsDNA immobilized chip measured over 2.5 mins by SPR analysis; type: protein-complex assay
Procedure, shortened: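 SPR. Disulfide-stabilized MYC-MAX dimer incubated with compound at 10 μM, then flowed over a DNA chip surface; sensorgram perturbation compared with vehicle control.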

[7] = system: dsDNA; assay: Binding affinity to biotin-labeled EBOX dsDNA (unknown origin) at 10 uM measured over 2.5 mins by SPR analysis; type: nucleic-acid assay
Procedure, shortened: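 SPR check of compound alone flowed over the DNA surface, without protein.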

[8] = Drug metabolism in rat liver microsomes assessed as oxidized furan ion formation by measuring parent compound remaining at 5 uM after 3 mins by LC-MS analysis; type: ADME, microsome; settings: 0.05 h
Procedure, shortened: (§2)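 Compounds incubated with rat liver microsomes at 37 °C for the indicated times; mass analysis monitoring the oxidized furan ion; recovery calculated from the AUC of the extracted ion.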

[9] = Drug metabolism in rat liver microsomes assessed as oxidized furan ion formation by measuring parent compound remaining at 5 uM after 7 mins by LC-MS analysis; type: ADME, microsome; procedure, shortened: as §2
[10] = Drug metabolism in rat liver microsomes assessed as oxidized furan ion formation by measuring parent compound remaining at 5 uM after 15 mins by LC-MS analysis; type: ADME, microsome; settings: 0.25 h; procedure, shortened: as §2
[11] = Drug metabolism in rat liver microsomes assessed as oxidized furan ion formation by measuring parent compound remaining at 5 uM after 25 mins by LC-MS analysis; type: ADME, microsome; procedure, shortened: as §2
[12] = Drug metabolism in rat liver microsomes assessed as oxidized furan ion formation by measuring parent compound remaining at 5 uM after 45 mins by LC-MS analysis; type: ADME, microsome; settings: 0.75 h; procedure, shortened: as §2
[13] = AUC (0 to infinity) in C57Bl6 mouse at 10 mg/kg, iv by LC-MS analysis; type: ADME, organism-based; parameters: dose 10 mg/kg, route intravenous, time infinity; settings: in vivo
Procedure, shortened: (§3)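 Pharmacokinetic parameters determined in C57Bl6 mice.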

[14] = system: Mus musculus; assay: AUMC (0 to infinity) in C57Bl6 mouse at 10 mg/kg, iv by LC-MS analysis; type: ADME, organism-based; settings: in vivo; procedure, shortened: as §3
[15] = MRT in C57Bl6 mouse at 10 mg/kg, iv by LC-MS analysis; type: ADME, organism-based; settings: in vivo; procedure, shortened: as §3
[16] = Clearance in C57Bl6 mouse at 10 mg/kg, iv by LC-MS analysis; type: ADME, organism-based; settings: in vivo; procedure, shortened: as §3
[17] = Terminal half life in C57Bl6 mouse at 10 mg/kg, iv by LC-MS analysis; type: ADME, organism-based; settings: in vivo, read-out: beta t1/2 (converted); procedure, shortened: as §3
[18] = Volume of distribution at steady state in C57Bl6 mouse at 10 mg/kg, iv by LC-MS analysis; type: ADME, organism-based; settings: in vivo; procedure, shortened: as §3
[19] = Terminal half life in rat at 1 mg/kg, iv; type: ADME, organism-based; settings: in vivo, read-out: beta t1/2 (converted)
[20] = AUC (0 to infinity) in rat at 1 mg/kg, iv; type: ADME, organism-based; parameters: dose 1 mg/kg, time infinity, route intravenous; settings: in vivo
[21] = system: Rattus norvegicus; assay: AUMC (0 to infinity) in rat at 1 mg/kg, iv; type: ADME, organism-based; settings: in vivo
[22] = MRT in rat at 1 mg/kg, iv; type: ADME, organism-based; settings: in vivo
[23] = Clearance in rat at 1 mg/kg, iv; type: ADME, organism-based; settings: in vivo

| solubility [1] [µM] | Activity [2] [%] | Activity [3] | Activity [4] | Activity [5] | inhibition [6] | Activity [7] | further results | SMILES |
| --- | --- | --- | --- | --- | --- | --- | --- | --- |
| 32 (≈ 12.2 µg/mL) | 55 | inactive | inactive | inactive | Active | inactive |  | Cn1nncc1-c1cc(-c2ccc(C(N)=O)cc2)cc(-c2ccc(C#N)cc2)n1 |
| 64 (≈ 24.5 µg/mL) | 79 | inactive | inactive | inactive | Active | inactive |  | N#Cc1ccc(-c2cc(-c3ccc(C(N)=O)cc3)cc(-c3cncs3)n2)cc1 |
| < 1 | 0 | inactive | inactive | inactive | inactive | inactive |  | COc1ccc(-c2cc(-c3ccc(C(N)=O)cc3)nc(-c3ccccc3)n2)cc1 |
| 32 (≈ 14.2 µg/mL) | 76 | inactive | inactive | inactive | Active | inactive |  | CS(=O)(=O)NC(=O)c1ccc(-c2cc(-c3ccc(C#N)cc3)nc(-c3ccco3)c2)cc1 |
| 250 (≈ 91.6 µg/mL) | 0 | inactive | inactive | inactive | inactive | inactive |  | N#Cc1ccc(-c2cc(-c3ccc(C(N)=O)cc3)cc(-c3cnco3)n2)cc1 |
| < 1 | 188 | inactive | inactive | inactive | Active | inactive |  | c1coc(-c2cc(-c3nccs3)cc(-c3ccc(-c4nccs4)cc3)n2)c1 |
|  | 97 | inactive | inactive | inactive | Active | inactive | Stability [8]: 84.31%; Stability [9]: 80.8%; Stability [10]: 74.39%; Stability [11]: 67.5%; Stability [12]: 62.23%; AUC(0-inf) [13]: 44000 ng·h/mL; AUMC [14]: 190000 ng·h/mL; MRT [15]: 4.3 h; clearance [16]: 3.8 mL/min/kg | NC(=O)c1ccc(-c2cc(-c3ccc(-c4nccs4)cc3)nc(-c3ccco3)c2)cc1 |
| 2 (≈ 0.787 µg/mL) | 0 | inactive | inactive | inactive | inactive | inactive |  | N#Cc1ccc(-c2cc(-c3ccc(C(N)=O)cc3)cc(-c3cccc(F)c3)n2)cc1 |
| 10 (≈ 3.65 µg/mL) | 106 | inactive | inactive | inactive | Active | inactive |  | N#Cc1ccc(-c2cc(-c3ccc(C(N)=O)cc3)cc(-c3ccco3)n2)cc1 |
| 8 (≈ 3.08 µg/mL) |  |  | inactive | inactive |  | inactive | Stability [8]: 49.69%; Stability [9]: 31.47%; Stability [10]: 25.88%; Stability [11]: 20.91%; Stability [12]: 22%; half-life [17]: 1 h; AUC(0-inf) [13]: 1450 ng·h/mL; AUMC [14]: 1360 ng·h/mL; MRT [15]: 0.94 h; Vd [18]: 6.44 L/kg; clearance [16]: 115 mL/min/kg; half-life [19]: 1.6 h; AUC(0-inf) [20]: 258 ng·h/mL; AUMC [21]: 427 ng·h/mL; MRT [22]: 1.7 h; clearance [23]: 65 mL/min/kg | NC(=O)c1ccc(-c2cc(-c3ccc([N+](=O)[O-])cc3)nc(-c3ccco3)c2)cc1 |
| 18 (≈ 7.03 µg/mL) | 92 | inactive | inactive | inactive | Active | inactive |  | N#Cc1ccc(-c2cc(-c3ccc(-c4nnn[nH]4)cc3)cc(-c3ccco3)n2)cc1 |
| 25 (≈ 9.49 µg/mL) | 3.2 | inactive | inactive | inactive | Active | inactive |  | CNC(=O)c1ccc(-c2cc(-c3ccc(C#N)cc3)nc(-c3ccco3)c2)cc1 |
| 500 (≈ 190 µg/mL) | 0 | inactive | inactive | inactive | inactive | inactive |  | N#Cc1ccc(-c2cc(-c3ccc(C(=O)NN)cc3)cc(-c3ccco3)n2)cc1 |
| 15 (≈ 6.11 µg/mL) | 154 | inactive | inactive | inactive | Active | inactive |  | NC(=O)c1ccc(-c2cc(-c3ccc(-c4cnco4)cc3)nc(-c3ccco3)c2)cc1 |
| 25 (≈ 9.84 µg/mL) | 0 | inactive | inactive | inactive | inactive | inactive |  | N#Cc1ccc(-c2cc(-c3ccc(C(N)=O)cc3)nc(-c3cc[n+]([O-])cc3)n2)cc1 |
| 8 (≈ 3.04 µg/mL) | 41 | inactive | inactive | inactive | Active | inactive |  | Cn1ccnc1-c1cc(-c2ccc(C(N)=O)cc2)cc(-c2ccc(C#N)cc2)n1 |
| 8 (≈ 2.93 µg/mL) | 66 | inactive | inactive | inactive | Active | inactive |  | N#Cc1ccc(-c2cc(-c3ccc(C(N)=O)cc3)nc(-c3ccco3)n2)cc1 |
